This passage reports IC50 and inhibition results from PubChem BioAssay AID602219 (Southern Research Specialized Biocontainment Screening …, 2012).

Records with an inconclusive call do not appear. Calls of active or inactive are those of the source.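 How the source made its calls: active means inhibition of 30% or more at any tested concentration; inactive means the rest, inconclusive results apart.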

One assay addresses M1-family alanyl aminopeptidase (Plasmodium falciparum 3D7). As to the kind of experiment: malaria M1 alanyl aminopeptidase inhibitors – biochemical, QFRET, H-Leu-NHMec substrate, set 2, selectivity assay for PfM18AAP inhibitor project, dose response (AID 602219). As to conditions: recombinant PfM1AAP, H-Leu-NHMec fluorogenic cleavage. In a few lines: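 Assay system – purified recombinant Plasmodium falciparum M1 alanyl aminopeptidase (rPfM1AAP) · Input – 5 µg/mL rPfM1AAP · Replication – triplicate · Signal – fluorescence of released NHMec, excitation 370 nm, emission 460 nm · Measure – IC50 from 4-parameter logistic fit, limits fixed 0–100% · Also added – 0.1 mM H-Leu-NHMec · Timing – enzyme reaction 90 min at room temperature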
Take `Oc1ccc(CCNc2ccnc3ccccc23)cc1O`: the half-maximal inhibitory concentration (IC50) was 46.4 µM. On the same count and under the same terms, the value for `CN1CCN(c2nc(-c3ccc(O)c(O)c3)cs2)CC1` was 70.1 µM; that for `Oc1ccc(-c2csc(NC3CCCC3)n2)cc1O` was 63 µM. The same measure, in the same setting: the value for `Oc1ccc(CCNc2c3ccccc3nc3ccccc23)cc1O` was 29.8 µM; that for `Oc1ccc(-c2csc(Nc3ncccn3)n2)cc1O` was 25.9 µM.

The assay is the same for the next values; noted with them: recombinant PfM1AAP, H-Leu-NHMec fluorogenic cleavage; at 100 µM (top of the series).
Consider `CN1CCN(CCCc2ccc(O)c(O)c2)CC1`, for which the inhibition result was “inactive”. On to `COc1ccc(CCCN2CCN(C)CC2)cc1OC`, for which the inhibition result is “inactive”. For the compound `CN1CCN(CCc2ccc(O)c(O)c2)CC1`, the inhibition result was “inactive”.

Turning to `COc1ccc(CCNC(c2ccccc2)c2ccccc2)cc1OC`, the inhibition result is “inactive”.

What is called IC50 is the concentration that inhibits the measured activity by half.
